In ChEMBL document CHEMBL4411279, “Synthesis of new chalcone-based homoserine lactones and their antiproliferative activity evaluation” (Eur J Med Chem, 2019) one finds IC50 data, which are given here for 34 molecules.

Each structure is given as a SMILES string.

What all share (type): functional, cell-based
In one assay the test system is DU-145. In words: Antiproliferative activity against human DU145 cells after 72 hrs by MTT assay. The note with it: DU-145, 72 h. In short, it runs like this: (§1)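 Cells seeded 3,000/well, after 24 h medium replaced with compound at 64, 32, 16, 8, 4, 2, 1, 0.5 µM; 72 h exposure, MTT read-out at 570 nm; IC50 given as mean ± SD.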
For orientation: Tetrazolium assays rely on reduction of a dye to a coloured formazan, in cell work by metabolically active cells.

The subject of the next assay is MCF7. As to the kind of experiment: Antiproliferative activity against human MCF7 cells after 72 hrs by MTT assay. The note with it: MCF7, 72 h. The essentials: as §1
The next assay deals with PC-3. In words: Antiproliferative activity against human PC3 cells after 72 hrs by MTT assay. The conditions noted are these: PC-3, 72 h. The essentials:
as §1

Another assay relates to MGC-803. In words: Antiproliferative activity against human MGC803 cells after 72 hrs by MTT assay. The note with it: MGC-803, 72 h. In short, it runs like this:
as §1

In general, IC50 refers to the concentration at which inhibition is half-maximal. Take `O=C1OCC[C@@H]1NC(=S)SCCOc1ccc(Cl)cc1`: the IC50 with DU-145 was above 64 µM; in the assay on MCF7, 50.5 µM; in the assay with PC-3, above 64 µM; in the assay on MGC-803, 51.1 µM.
Consider `CC(C)c1ccc(/C=C/C(=O)c2ccc(OCC(=O)N[C@H]3CCOC3=O)cc2)cc1`, for which the 50% inhibitory concentration (IC50) is 13.1 µM with DU-145, 23.4 µM in the assay on MCF7, 4.66 µM with PC-3 and 16.8 µM with MGC-803.
On the same counts, the results for `Cc1cc(Cl)ccc1NCC(=O)N[C@H]1CCOC1=O` are above 64 µM, above 64 µM, above 64 µM and above 64 µM.
On the same counts, the results for `O=C(CNc1ccc(Cl)cc1)N[C@H]1CCOC1=O` are above 64 µM, above 64 µM, above 64 µM and above 64 µM.
As to `CC(C)c1ccc(NCC(=O)N[C@H]2CCOC2=O)cc1`, the 50% inhibitory concentration (IC50) with DU-145, in the assay on MCF7, with PC-3 and in the assay on MGC-803 was above 64 µM each time.
`O=C(CNc1ccccc1)N[C@H]1CCOC1=O`: the IC50 with DU-145, with MCF7, with PC-3 and in the assay with MGC-803 was above 64 µM throughout.
For the molecule `CCCCCCCCCCSC(=S)N[C@H]1CCOC1=O`, the IC50 in the assay on DU-145, with MCF7, with PC-3 and in the assay with MGC-803 was above 64 µM throughout.
With `O=C(COc1ccc(C(=O)/C=C/c2cccc(Cl)c2)cc1)N[C@H]1CCOC1=O`, the IC50 in the assay with DU-145 was found to be 3.7 µM; in the assay on MCF7 it was 20.9 µM; with PC-3, 4.99 µM; in the assay on MGC-803, 29.1 µM.
On the same counts, the results for `O=C(COc1ccc(C(=O)/C=C/c2ccc(F)cc2)cc1)N[C@H]1CCOC1=O` are 18.8 µM, above 64 µM, 15.6 µM and above 64 µM.
On the same counts, the results for `O=C(COc1ccc(C(=O)/C=C/c2ccc(F)c(F)c2)cc1)N[C@H]1CCOC1=O` are 19.8 µM, above 64 µM, 21.9 µM and above 64 µM.
For the molecule `O=C(COc1ccc(C(=O)/C=C/c2cccc([N+](=O)[O-])c2)cc1)N[C@H]1CCOC1=O`, the IC50 in the assay with DU-145 was 41.8 µM; in the assay on MCF7, above 64 µM; in the assay on PC-3, 56.2 µM; in the assay on MGC-803, above 64 µM.
Take `O=C(CNc1ccc(Br)cc1)N[C@H]1CCOC1=O`: the IC50 in the assay with DU-145, in the assay on MCF7, in the assay with PC-3 and in the assay with MGC-803 was above 64 µM throughout.
Consider `O=C(CNc1ccc(F)cc1)N[C@H]1CCOC1=O`, for which the IC50 in the assay with DU-145, with MCF7, in the assay on PC-3 and in the assay on MGC-803 was above 64 µM throughout.
`O=C(COc1ccc(C(=O)/C=C/c2ccc(Br)cc2)cc1)N[C@H]1CCOC1=O`: the IC50 with DU-145 was 51.7 µM; with MCF7, above 64 µM; with PC-3 it was above 64 µM; in the assay on MGC-803 it was 51 µM.
Regarding `CCOc1ccccc1OCCSC(=S)N[C@H]1CCOC1=O`, the IC50 was 28.2 µM with DU-145, above 64 µM in the assay on MCF7, 24.1 µM in the assay on PC-3 and above 64 µM with MGC-803.
For `O=C(COc1ccc(C(=O)/C=C/c2cccc(F)c2)cc1)N[C@H]1CCOC1=O`, the IC50 was 17.2 µM in the assay with DU-145, above 64 µM with MCF7, 23.2 µM with PC-3 and above 64 µM in the assay on MGC-803.
Take `O=C1OCC[C@@H]1NC(=S)SCCOc1ccc([N+](=O)[O-])cc1`: the IC50 in the assay with DU-145 is 31 µM; in the assay with MCF7, above 64 µM; in the assay on PC-3, 32.5 µM; in the assay on MGC-803, above 100 µM.
On the same counts, the results for `O=C(COc1ccc(C(=O)/C=C/c2cccc(Br)c2)cc1)N[C@H]1CCOC1=O` are 9.8 µM, 28.3 µM, 7.89 µM and 11.9 µM.
On the same counts, the results for `O=C(CNc1ccccc1Cl)N[C@H]1CCOC1=O` are above 64 µM, above 64 µM, above 64 µM and above 64 µM.
On the same counts, the results for `O=C1OCC[C@@H]1NC(=S)SCCOc1ccccc1Cc1ccccc1` are above 64 µM, 39.5 µM, above 64 µM and 32.3 µM.
As for `O=C(CNc1ccccc1F)N[C@H]1CCOC1=O`, the IC50 in the assay with DU-145, in the assay on MCF7, with PC-3 and in the assay with MGC-803 was above 64 µM in each case.
On to `O=C(CNc1cccc(Cl)c1)N[C@H]1CCOC1=O`, for which the IC50 with DU-145, in the assay with MCF7, with PC-3 and with MGC-803 was above 64 µM each time.
For `CC(=O)c1ccc(OCCSC(=S)N[C@H]2CCOC2=O)cc1`, the IC50 was 32.6 µM with DU-145, above 64 µM with MCF7, 46.9 µM with PC-3 and above 64 µM with MGC-803.
Take `C=CCc1ccc(OCCSC(=S)N[C@H]2CCOC2=O)c(OC)c1`: the IC50 in the assay with DU-145 was above 64 µM; in the assay on MCF7, above 64 µM; in the assay on PC-3, above 64 µM; in the assay with MGC-803, 27.9 µM.
As to `O=C(COc1ccc(C(=O)/C=C/c2ccc(Cl)cc2Cl)cc1)N[C@H]1CCOC1=O`, the IC50 was 8.61 µM with DU-145, 34.4 µM with MCF7, 8.04 µM in the assay on PC-3 and 26.5 µM with MGC-803.
On the same counts, the results for `COc1ccccc1/C=C/C(=O)c1ccc(OCC(=O)N[C@H]2CCOC2=O)cc1` are 10.1 µM, above 64 µM, 7.24 µM and 39.4 µM.
On the same counts, the results for `O=C1OCC[C@@H]1NC(=S)SCCOc1ccccc1[N+](=O)[O-]` are 33.4 µM, above 64 µM, 24 µM and 47 µM.
In the case of `O=C1OCC[C@@H]1NC(=S)SCCOc1ccccc1`, the IC50 in the assay on DU-145 is 63.8 µM; in the assay with MCF7, above 64 µM; in the assay with PC-3, above 64 µM; in the assay with MGC-803, 53.8 µM.
Consider `Cc1ccc(C(C)C)c(OCCSC(=S)N[C@H]2CCOC2=O)c1`, for which the IC50 with DU-145 is above 64 µM; in the assay on MCF7, above 64 µM; in the assay on PC-3, above 64 µM; in the assay with MGC-803, 43.4 µM.
In the case of `O=C(COc1ccc(C(=O)/C=C/c2ccccc2)cc1)N[C@H]1CCOC1=O`, the IC50 in the assay on DU-145 was 48.3 µM; in the assay with MCF7 it was above 64 µM; in the assay with PC-3, 56.8 µM; with MGC-803, above 64 µM.
As for `O=C(COc1ccc(C(=O)/C=C/c2ccccc2Br)cc1)N[C@H]1CCOC1=O`, the IC50 in the assay on DU-145 was 3.54 µM; with MCF7 it was 15.2 µM; in the assay with PC-3, 3.26 µM; in the assay on MGC-803, 12.2 µM.
In the case of `O=C1OCC[C@@H]1NC(=S)SCCOc1cccc2ccccc12`, the IC50 with DU-145, in the assay with MCF7, in the assay with PC-3 and in the assay on MGC-803 was above 64 µM throughout.
Regarding `CC(C)(C)c1ccc(/C=C/C(=O)c2ccc(OCC(=O)N[C@H]3CCOC3=O)cc2)cc1`, the IC50 in the assay with DU-145 turned out to be 6.57 µM; with MCF7 it was 16.4 µM; in the assay with PC-3, 10.6 µM; with MGC-803, 17.2 µM.
On the same counts, the results for `O=C(CNc1ccc(Cl)cc1Cl)N[C@H]1CCOC1=O` are above 64 µM, above 64 µM, above 64 µM and above 64 µM.
